Measurements pooled from the literature.
Lines come from different studies, so protocols differ.
Cell line: HEL
Read-out: cell growth or viability

Structure (SMILES) | setting | CC50 [µM]
CCCCCCCCCCCCCCCCOCCCOP(=O)(O)COCCn1cnc2c(=O)[nH]c(=O)[nH]c21 | 72 h | 10
Nc1nc2c(ncn2COCCO)c(=O)[nH]1 |  | 440
CCOP(=O)(OCC)[C@@H]1C[C@@H](n2cc(Cn3ccc(=O)[nH]c3=O)nn2)ON1C (racemic) | 72 h | > 100
CC(C)CNC(=O)[C@H](C)NC(=O)[C@@]1(Cc2ccccc2)CCN1C(=O)OCc1ccccc1 | 72 h | > 100
CCOP(=O)(OCC)[C@@H]1C[C@H](n2cc(-c3nccn3C)nn2)ON1C | 72 h | > 100
O=c1[nH]c(=O)c2ncn(CC(CO)OCP(=O)(O)O)c2[nH]1 (racemic) | 72 h | ≥ 300
C[C@H](NC(=O)[C@]1(Cc2ccccc2)CCN1C(=O)OCc1ccccc1)C(=O)NCc1ccccc1 | 72 h | 42
CCOP(=O)(OCC)[C@H]1C[C@@H](Cn2c(=O)n(C(=O)c3ccccc3)c(=O)c3ccccc32)ON1C |  | > 100
C[C@H](NC(=O)[C@@]1(Cc2ccccc2)CCN1C(=O)OCc1ccccc1)C(=O)N(C)C | 72 h | > 100
CCOP(=O)(OCC)[C@@H]1C[C@@H](n2cc(Cn3ccc(NC(C)=O)nc3=O)nn2)ON1C (racemic) | 72 h | > 100
